Assay outcomes deposited in PubChem by several laboratories.
Hits are enriched below; roughly 8.9% of the tested compounds scored in any of these assays.
Dynein transport: dynein cargo transport inhibition; z-score, hits read low; 3617.4 mouse cells, GR-EGFP nuclear translocation imaging; test concentration mostly 20 µM; stimulated with dexamethasone, 1 µM; hits give low values; 220,000 tested, 0.47% active; AID 1381;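 active = plate z-score of nuclear minus cytoplasmic receptor signal below a set negative limit, without overly bright fluorescence or cell loss, cut at about -3.5 in these data, passing the limit was not always enough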;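 note: z-score of nuclear minus cytoplasmic ring GR-EGFP intensity difference per well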
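Buffer or medium: tet-free medium with charcoal-stripped serum / Also added: dexamethasone agonist, 1.0 µM final, for 30 min / Timing: induction 48 h, compound 1 h, agonist 30 min / Measured by: high-content fluorescence imaging after fixation / Read-out: nuclear-to-cytoplasmic GR-EGFP distribution per well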
HSV augment: HSV replication enhancement. HSV replication augmentation in cells, fold increase. maximum fold increase. 220,000 tested, 0.005% active. AID 1956; in the data active = maximum fold increase above about 1.5; tested in PC3 cells
Lmaj promast: reduces viability of Leishmania major promastigotes | 200,000 tested, 9% active | AID 1063 | resazurin fluorescence viability | inhibition, % at 10 µM; in the data active = inhibition above about 50%;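 note: promastigotes grown with compound for 44 hours at 28 °C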
bCat nuc transl: alters nuclear translocation of beta-catenin in HeLa cells | immunofluorescence imaging | nuclear translocation activity, % at 5 µM | 190,000 tested, 0.3% active;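 active = nuclear translocation activity above 50% at 5 µM, with a well cell count of 50 or more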;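 note: per-cell ratio of nuclear to cytoplasmic median beta-catenin stain intensity; plate controls were DMSO negative control for no effect and GSK-3 inhibitor IX positive control for full effect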
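Assay system: human HeLa cells, native beta-catenin; doses: 5 µM primary, 0.02–20 µM confirmation; incubation: compound treatment 24 h, 37°C, 5% CO2; technique: fluorescence imaging of beta-catenin antibody stain plus DAPI; measure: % activation, nuclear-to-cytoplasmic median beta-catenin signal ratio per cell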
MT stabilizer: microtubule stabilization, imaging screen; HeLa tubulin immunostaining HCS, 24 h; share of cells brighter than vehicle mean+2SD; % tubulin-high responders, % at 10 µM; 200,000 tested, 0.83% active; AID 2205;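 active = plate Z-score above 3 for both tubulin-high and condensed-nucleus cell shares, with cell loss under 80%, at 10 µM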;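 note: anti alpha tubulin signal scored within the nucleus-defined area of each cell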
Starred values were filed as active, the others as inactive.

For COc1ccc(C(=O)NCC2CCCO2)cc1 (stereo unspecified) the results were Dynein transport -0.0064, HSV augment inactive, Lmaj promast 7 and MT stabilizer 2.
CCOC(=O)c1ccccc1NC(=O)c1cn(-c2ccc(OC)cc2)c(=O)c2ccccc12 was read as Dynein transport -0.26, HSV augment inactive, Lmaj promast 92*, bCat nuc transl -1 and MT stabilizer 1.
For CCOC(=O)c1ccc(NC(=S)N(CCCN2CCCC2)Cc2cccs2)cc1 the results were Dynein transport -0.52, HSV augment inactive, Lmaj promast 82*, bCat nuc transl -2 and MT stabilizer 5.
For Cc1nc2ccccc2nc1OCC(=O)Nc1ccc2ccccc2c1 the results were Dynein transport 0.41, HSV augment inactive, Lmaj promast 59* and MT stabilizer 3.
Screening COc1ccc(-c2cn3c(C)c(C(=O)Nc4cccc(C)n4)sc3n2)cc1 returned Dynein transport -0.42, HSV augment inactive, Lmaj promast 96*, bCat nuc transl -1 and MT stabilizer 10.
For Cc1ccc([N+](=O)[O-])cc1S(=O)(=O)NCCc1cn2ccccc2n1 the results were Dynein transport -1.2, HSV augment inactive and bCat nuc transl 0.
`Cc1cc(C)n2ncc(/C(N)=N/OC(=O)c3ccccc3F)c2n1` gave Dynein transport -0.015, HSV augment inactive and bCat nuc transl 0.
COC(=O)C(Cc1ccc(O)cc1)NC(=O)C(C)Oc1ccccc1 (stereo unspecified) was read as Dynein transport 2.1, HSV augment inactive, Lmaj promast -7, bCat nuc transl 0 and MT stabilizer 4.
`c1ccc(COc2ccc(CNCc3cccnc3)cc2)cc1` gave Dynein transport 3.4, HSV augment inactive, Lmaj promast 99*, bCat nuc transl 2 and MT stabilizer 3.
COc1ccccc1COCC(O)CNCC1(N2CCCCC2)CCCCC1 (stereo unspecified) was read as Dynein transport 1.4, HSV augment inactive, Lmaj promast -1, bCat nuc transl 0 and MT stabilizer 4.
CCN1/C(=C2/SC(=S)NC2=O)Sc2ccccc21 was read as Dynein transport 1.2, HSV augment inactive, Lmaj promast 77*, bCat nuc transl 0 and MT stabilizer 9.
Screening O=C(CNC1CCCCCC1)Nc1ccc(S(=O)(=O)NC2CC2)cc1 returned Dynein transport -0.29, HSV augment inactive, Lmaj promast 30, bCat nuc transl -1 and MT stabilizer 2.
For CCOc1cc(CN2CCCC(C(=O)c3cccc(C(F)(F)F)c3)C2)ccc1O (stereo unspecified) the results were Dynein transport -0.62, HSV augment inactive, Lmaj promast 54*, bCat nuc transl -1 and MT stabilizer 2.
For CC(NCc1cccc(OCc2ccccc2)c1)C(O)c1ccccc1 (stereo unspecified) the results were Dynein transport -0.55, HSV augment inactive, Lmaj promast 100*, bCat nuc transl -1 and MT stabilizer 2.
`O=C(NC12CC3CC(CC(C3)C1)C2)N1CCC(O)(c2ccc3c(c2)OCO3)CC1` gave Dynein transport 0.22, HSV augment inactive, Lmaj promast 10, bCat nuc transl -4 and MT stabilizer 3.
COc1ccc(-c2nn(-c3ccccc3)cc2/C=N/NC(=O)c2ccc3c(c2)OCO3)cc1 was read as Dynein transport -0.44, Lmaj promast 17, bCat nuc transl 0 and MT stabilizer 3.
`CCCCCCCCNC(=O)c1cccnc1SCC(=O)Nc1ccccc1OC` gave Dynein transport 0.7, HSV augment inactive, Lmaj promast 82*, bCat nuc transl -3 and MT stabilizer 3.
Screening COc1cc(/C=N/n2c(-c3ccc4c(c3)NC(=O)CO4)csc2=Nc2cccc(C)c2)ccc1O returned Dynein transport 0.83, HSV augment inactive, Lmaj promast 92*, bCat nuc transl -1 and MT stabilizer 5.
`CCOC(=O)C(=O)Nc1nnc(SCc2ccc(F)cc2)s1` gave Dynein transport 0.011, HSV augment inactive, Lmaj promast -5, bCat nuc transl -6 and MT stabilizer 3.
Screening Cc1cccc(C(=O)N/N=C/c2ccc(OC3CSC3)cc2)c1 returned Dynein transport -0.55, HSV augment inactive, Lmaj promast -4, bCat nuc transl 8 and MT stabilizer 4.
For N#Cc1ccc(/C=N/N=C(N)N)cc1 the results were Dynein transport 2.4, HSV augment inactive, Lmaj promast 79*, bCat nuc transl -3 and MT stabilizer 2.
For COc1ccccc1OCCOCCOc1ccc(C)cc1Br the results were Dynein transport 0.61, HSV augment inactive, Lmaj promast 33, bCat nuc transl 0 and MT stabilizer 5.
Cc1ccc(NC(=O)C(NC2CCCc3ccccc32)c2ccccc2)c([N+](=O)[O-])c1 (stereo unspecified) was read as Dynein transport 0.26, HSV augment inactive, Lmaj promast 89*, bCat nuc transl -4 and MT stabilizer 2.
Screening Cc1nccn1CC(=O)O returned HSV augment inactive and bCat nuc transl -4.
For CCN(C(=O)CC(C)C)c1nnc(Cn2nnc3ccccc32)s1 the results were Dynein transport 0.4, HSV augment inactive, Lmaj promast 13, bCat nuc transl -1 and MT stabilizer 4.
CCN(CC)S(=O)(=O)c1ccc(OC)c(NC(=O)CSc2ccccc2)c1 was read as Dynein transport -0.21, HSV augment inactive, Lmaj promast 99*, bCat nuc transl 2 and MT stabilizer 1.
`CC(C)C(=O)NC(=S)Nc1ccc(S(=O)(=O)N(C)Cc2ccccc2)cc1` gave Dynein transport 0.57, HSV augment inactive, Lmaj promast 38, bCat nuc transl 2 and MT stabilizer 42*.
`Cc1ccc(C)c(NC(=O)CSc2nnc(-c3n[nH]c4ccccc34)o2)c1` gave Dynein transport -0.5, HSV augment inactive, Lmaj promast 60* and MT stabilizer 5.
`Cc1[nH]n(-c2ccccc2)c(=O)c1-c1ccc(Cl)cc1` gave Dynein transport 0.32, HSV augment inactive, Lmaj promast -15, bCat nuc transl 5 and MT stabilizer 1.
For C=CCCC(=O)Nc1nc(C)c(-c2csc(Nc3ccccc3OC)n2)s1 the results were Dynein transport 0.35, HSV augment inactive, Lmaj promast 70*, bCat nuc transl 56* and MT stabilizer 36.
